Screening results (PubChem)
TCR-CD3 inh – human TCR-CD3 binding inhibition; 360,000 compounds, 0.37% hits; TAMRA-labeled TCR probe fluorescence, biochemical; inhibition, % at 9.4 µM; in the data active = inhibition above about 19%;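 also: recombinant mutant TCR 2C K166C tagged with TAMRA read by polarization; 0% = receptor in buffer alone and 100% = receptor with positive control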
HTRA1 inhibitor – inhibitors of human serine peptidase HTRA1. inhibition, % at 5.96 µM. 340,000 compounds, 0.5% hits. recombinant HTRA1, FP-rhodamine activity-based probe, fluorescence polarization. Q92743; in the data active = inhibition above about 36%;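 also: 0% = enzyme with DMSO and 100% = wells lacking enzyme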
Target sequence (Q92743 whole entry, looked up): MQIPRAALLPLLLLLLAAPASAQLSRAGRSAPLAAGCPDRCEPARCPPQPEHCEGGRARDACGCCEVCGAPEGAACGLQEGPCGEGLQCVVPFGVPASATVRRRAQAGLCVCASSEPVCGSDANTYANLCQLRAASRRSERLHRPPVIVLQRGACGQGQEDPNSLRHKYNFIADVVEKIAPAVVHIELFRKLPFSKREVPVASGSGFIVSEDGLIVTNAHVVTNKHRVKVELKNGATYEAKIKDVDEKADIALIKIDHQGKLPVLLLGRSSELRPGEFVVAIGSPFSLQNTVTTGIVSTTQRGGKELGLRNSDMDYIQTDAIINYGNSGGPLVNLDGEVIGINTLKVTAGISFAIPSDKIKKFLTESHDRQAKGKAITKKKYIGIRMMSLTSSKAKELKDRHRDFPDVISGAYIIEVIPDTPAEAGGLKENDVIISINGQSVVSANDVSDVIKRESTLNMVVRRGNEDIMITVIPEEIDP
SIAE inh – blocks human sialic acid acetylesterase; Q9HAT2; SIAE FP-Rh probe binding, fluorescence polarization; inhibition, % at 9.66 µM; 370,000 compounds, 0.69% hits; AID 1053197;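 active = inhibition above a cutoff: mean of compounds within the control limits plus 3 SD of those, cut at about 17% in these data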;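 also: 0% = plate median of compound wells and 100% = probe without SIAE protein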
PRMT1 FP inh – inhibitors of human PRMT1. Q99873. recombinant PRMT1, activity-based probe fluorescence polarization. inhibition, % at 2.79 µM. 370,000 compounds, 1.3% hits;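 active = inhibition above about 21% made by adding two undisclosed values, limit read from the data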
mABHD4 FP – inhibitors of mouse ABHD4 | purified mABHD4, FP-Rh probe fluorescence polarization | inhibition, % at 8.92 µM | AID 720543 | 370,000 compounds, 0.54% hits | Q8VD66;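 active = inhibition exceeding the mean over every tested compound plus 3 SD, cut at about 30% in these data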;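 also: 0% = plate median of compound wells and 100% = S159A mutant with DMSO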
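Doses – 8.92 µM, single dose · Material – wild-type mouse ABHD4 protein · Replication – single well per compound (singlicate) · Measure – percent inhibition of probe binding, normalized to plate controls · Schedule – 45 min compound pre-incubation plus 60 min probe step, 25 °C · Detection – fluorescence polarization with parallel and perpendicular emission, 525/598 nm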
mABHD4 conf – confirmation of mouse ABHD4 inhibitors. shares compounds with mABHD4 FP. purified mABHD4, FP-Rh probe fluorescence polarization. inhibition, % at 8.92 µM. 1,800 compounds, 55% hits. AID 720658;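 active = mean inhibition across replicates above the hit cutoff set in the primary screen, cut at about 30% in these data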;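 also: 0% = wild-type ABHD4 with DMSO and 100% = catalytically dead S159A mutant with DMSO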
An asterisk follows results filed as active; · = no result shown; ! = a repeat was not active. Compounds with a hit are over-represented: about 2.6% of the library has one in this group of screens.

SMILES	TCR-CD3 inh	HTRA1 inhibitor	SIAE inh	PRMT1 FP inh	mABHD4 FP	mABHD4 conf
COc1ccccc1C1Nc2cccc3cccc(c23)N1	8	32	4	16	55*	53*
Cc1cc(C(=O)NN)c2cc(Br)ccc2n1	5	-2	3	-1	-3	·
COc1cc(NC(=O)CSc2ccc(-c3ccco3)nn2)cc(OC)c1	14	-15	8	20	-3	·
CCOc1ccc(NC(=O)CSc2nc3ccccc3nc2N2CCOCC2)cc1	-13	-6	-3	1	2	·
O=C1Cc2cc(S(=O)(=O)N3CCN(c4ccc(C(=O)O)cc4)CC3)ccc2N1	3	·	-4	11	33*	10
COC(CN(C)S(=O)(=O)c1cc2c3c(c1)CCC(=O)N3CCC2)OC	6	10	0	-3	4	·
CCc1cc2c(nc1CC)CCCN2C	7	·	0	2	4	·
CCOC(=O)c1c(C)oc2c1c(CN1CCN(C(=O)OCC)CC1)c(O)c1ccccc12	7	-6	12	12	31*	39*
N=c1c2c(ccn1CCCc1ccccc1)Oc1ccc3ccccc3c1C2c1ccccc1 (stereo unspecified)	·	·	-71	-3	-58	·
NS(=O)(=O)c1ccc(NC(=O)COC(=O)COc2cccc(C(F)(F)F)c2)cc1	-5	-1	-5	1	-19	·
Cc1cccc(N2C(=O)SC(N(C)c3ccccc3)C2=O)c1 (stereo unspecified)	-5	-12	-1	-1	64*	-9
CC(C)C[C@H]1COc2cccc(N3CCCCC3)c2S(=O)(=O)N1	-6	·	-4	-2	-5	·
Cc1nnc(NC(=O)CSc2nnc(CC(=O)Nc3ccccc3Cl)n2C)s1	-4	-3	-3	6	4	·
CCC(C)Sc1cccc(-c2nc3ccc(C)cn3c2NCc2ccccc2)c1 (stereo unspecified)	-3	-22	5	1	36*!	32*
Cc1cccc(C)c1OCc1nnc(SCC(=O)Nc2ccccc2F)o1	5	-1	-1	-1	-8	·
CCN(CC)c1ccc(Nc2nc(-c3cccnc3)cs2)cc1	0	35	9	6	30*	35*
Cn1c(/N=C/c2c(O)ccc3ccccc23)nc2ccccc21	2	29	7	10	31*	4
CCOc1cc(Br)cc(C(c2c(C(=O)O)[nH]c3ccccc23)c2c(C(=O)O)[nH]c3ccccc23)c1O	4	18	9	0	61*	68*
Cc1cccc(N(CC(=O)NCc2ccc3c(c2)OCO3)C(=O)CCC(=O)Nc2ccccn2)c1	3	3	3	-1	40*	-7
Cc1ccc(CNc2nc(NCc3ccccc3)nc3ccsc23)c(C)c1	-2	·	11	0	35*	47*
CN(C)CCNc1cccc2sc3ccc(O)cc3c(=O)c12	3	·	5	8	31*	18
CC1CCN(c2ccc(C(=O)O)cc2NS(=O)(=O)c2ccc(Br)cc2)CC1	-3	-10	7	3	39*	31*
O=[N+]([O-])c1ccccc1N=Nc1ccc(O)cc1O	-6	·	12	4	32*	54*
CCn1c(-c2ccc(C)cc2)n[nH]c1=S	6	-2	5	-1	-2	·
O=C(NN=C1CCN(Cc2ccccc2)CC1)c1cc2ccccc2cc1O	9	36	12	-1	46*	43*
SMILES	TCR-CD3 inh	HTRA1 inhibitor	SIAE inh	PRMT1 FP inh	mABHD4 FP	mABHD4 conf
Cc1cc(NCc2ccccn2)n2ncc(-c3ccccc3)c2n1	-8	12	0	1	45*	47*
COc1ccccc1N(C)c1cc2c(c3c1ccn3C)C1CCC2C1 (stereo unspecified)	2	·	8	1	33*	12
COC(=O)c1ccccc1NC(=O)NC1CCCC1	6	0	-9	2	0	·
COc1ccc(C(=O)N/N=C/c2ccc(OC)c(COc3ccccc3)c2)cc1	5	-16	-4	-4	-4	·
CCOC(=O)CCCNC(=O)CN1CCC(c2nc3ccccc3s2)CC1	1	5	-4	0	-2	·
CCOc1cc(N2CCOCC2)c(OCC)cc1NC(=O)c1ccccc1N1CCCC1=O	6	7	4	-4	5	·
Cc1cc(O)c(-c2cc(O)c(C)cc2O)cc1O	5	9	10	87*	32*	26
CCCCNc1c(-c2ccc(SC(C)CC)c(OC)c2)nc2ccc(C)cn12 (stereo unspecified)	3	-19	9	2	36*	47*
Nc1[nH]c(C(=O)c2ccccc2)c(-c2ccc(Cl)cc2)c1C(=O)NCCc1c[nH]c2ccccc12	-7	·	10	3	31*	23
CCN1C(=O)[C@@H]2[C@H](C1=O)[C@@H]1C(=O)Nc3ccccc3C(=O)N1[C@@H]2c1ccc(OC)cc1	-6	-2	1	0	1	·
Nc1ccc2nc(-c3ccccc3)[nH]c2c1	1	2	8	2	32*	6
COC(=O)[C@]12C[C@H](CC(=O)N3CCCCC3)C(=O)N(Cc3ccc4c(c3)OCO4)C1=C[C@H](COCc1ccccc1)O[C@@H]2C	0	·	13	1	3	·
COCCNC(=O)C1(C)CCCN(C(=O)c2ccccc2C(F)(F)F)C1 (stereo unspecified)	-4	·	-10	-5	3	·
COc1ccc(S(=O)(=O)NNC(=O)C(=O)NNc2ccccn2)cc1	-4	2	3	-5	31*	26
COc1cccc(Nc2ccc(C(=O)O)cc2[N+](=O)[O-])c1	9	1	4	-2	36*	47*
O=[N+]([O-])c1c(NCCCO)cc(Sc2ccc(Cl)cc2)c2nonc12	-5	-1	-2	14	13	·
CC1=C(C#N)C(=O)NC(=O)/C1=C\c1ccc(-c2ccc(C)cc2[N+](=O)[O-])o1	-10	18	-39	10	32*	33*
CN(C)C1(CN=Cc2cc(Cl)cc([N+](=O)[O-])c2O)CCCCC1	-7	34	8	12	36*	45*
CCn1c(SCC(=O)NCCc2ccccc2)nc2c([nH]c3ccccc32)c1=O	3	3	7	-4	-4	·
Fc1ccc(Oc2ccnc(Cl)n2)c(Cl)c1	-6	·	8	0	5	·
COc1ccc(C2=NN(C(=O)COC(=O)c3ccc(NC(=O)CC#N)cc3)C(c3ccco3)C2)cc1 (stereo unspecified)	7	-75	-68	-3	-79	·
Nc1nc2c(ncn2[C@@H]2O[C@H](C(=O)N[C@H](Cc3ccccc3)C(=O)NCc3ccccc3)[C@@H](O)[C@H]2O)c(=O)[nH]1	0	·	5	2	2	·
COc1ccc(/C=[N+](\[O-])C2N(c3ccccc3)C(=S)SC2(C)C)cc1OC (stereo unspecified)	-7	-3	-3	8	-16	·
NNC(=O)c1cc(-c2ccc(N)cc2)nc2ccc(Br)cc12	-2	·	3	0	40*	4
